Experimental findings from ChEMBL document CHEMBL2440067, “Novel 3-nitro-1H-1,2,4-triazole-based piperazines and 2-amino-1,3-benzothiazoles as antichagasic agents” (Bioorg Med Chem, 2013) are described below.

Data set [1] relates to Trypanosoma cruzi. Nature of the data set: Ratio of banznidazole IC50 to compound IC50 for Trypanosoma cruzi Tulahuen C4 amastigotes. It is filed as functional.
Data set [2] in a line: Selectivity index, ratio of IC50 for rat L6 cells to IC50 for Trypanosoma cruzi Tulahuen C4 amastigotes. The conditions noted are these: read-out: Ratio IC50. Type of data set: toxicity, cell-based. The method, boiled down:
(§1)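 SI is the L6 myoblast IC50 divided by the IC50 against the parasite named. IC50s come from 96-well dose-response curves, each the mean of two independent assays.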

Data set [3] in a line: Selectivity index, ratio of IC50 for rat L6 cells to IC50 for blood stream form of Trypanosoma brucei rhodesiense STIB 900. It is filed as toxicity, cell-based. Particulars: read-out: Ratio IC50. An outline of the steps: as §1
Another data set deals with Leishmania donovani. The data set can be described thus: Antimicrobial activity against Leishmania donovani MHOM-ET-67/L82 amastigotes after 72 hrs by Alamar blue assay. Type of data set: functional, organism-based. Particulars: MHOM-ET-67/L82, 72 h. The method, boiled down:
(§2)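 96-well plate growth-inhibition format. Targets were T. b. rhodesiense bloodstream trypomastigotes, T. cruzi Tulahuen C4 amastigotes inside L6 rat skeletal myoblasts, axenically cultured L. donovani MHOM-ET-67/L82 amastigotes, and L6 cells alone for cytotoxicity.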
On the technique in general: Resazurin is reduced to fluorescent resorufin, in cell work by metabolically active cells.

In the next data set the test system is L6. The data set can be described thus: Cytotoxicity against rat L6 cells after 72 hrs by Alamar blue assay. It is filed as cell-based. Particulars: L6, 72 h. An outline of the steps:
as §2

For data set [4], the system named is Trypanosoma brucei rhodesiense. The data set can be described thus: Antimicrobial activity against blood stream form of Trypanosoma brucei rhodesiense STIB 900 after 72 hrs by Alamar blue assay. It is filed as functional, organism-based. The conditions noted are these: STIB 900, 72 h. The method, boiled down:
as §2

The nature of data set [5]: Selectivity index, ratio of IC50 for rat L6 cells to IC50 for Leishmania donovani MHOM-ET-67/L82 amastigotes. It is filed as toxicity, cell-based. The conditions noted are these: read-out: Ratio IC50. An outline of the steps:
as §1

Data set [6] concerns Trypanosoma cruzi. Nature of the data set: Antimicrobial activity against Trypanosoma cruzi Tulahuen C4 amastigotes infected in rat L6 cells after 96 hrs by beta-galactosidase reporter gene assay. It is filed as functional, organism-based. The conditions noted are these: Tulahuen C4, L6, 96 h. The method, boiled down:
as §2
A general note: A reporter such as luciferase makes a cellular process visible.

A short description of data set [7]: Prodrug conversion assessed as Trypanosoma brucei brucei recombinant his-tagged nitroreductase-mediated NADH oxidization by spectrophotometric analysis. Type of data set: ADME. The conditions noted are these: isolated protein.

The term IC50 denotes the concentration that gives 50% inhibition. A higher IC50 goes with weaker potency. Regarding `O=[N+]([O-])c1ncn(CCCN2CCN(c3ccncc3)CC2)n1`, the “Ratio IC50” value in the data set with Trypanosoma cruzi [1] was 0.2. Besides, the selectivity ratio was 17.5 in data set [2], 115 in [3] and less than 1 in data set [5]. In addition, the IC50 with Leishmania donovani is greater than 315 µM; in the data set with L6, 154 µM; in data set [4], 1.34 µM; in the data set with Trypanosoma cruzi [6], 8.8 µM.
Regarding `Cl.O=C(C1CC1)N1CCN(CCCn2cnc([N+](=O)[O-])n2)CC1`, the “Ratio IC50” value with Trypanosoma cruzi [1] is 0.3. In addition, the values for the selectivity ratio in data set [2], in data set [3] and in [5] were 43.1, 13 and less than 1, respectively. For the same compound, the IC50 in the data set with Leishmania donovani is greater than 290 µM; with L6, 203 µM; in data set [4], 15.6 µM; in the data set on Trypanosoma cruzi [6], 4.7 µM.
On to `O=[N+]([O-])c1ncn(CCCNc2nc3ccc(Cl)cc3s2)n1`, for which the “Ratio IC50” value with Trypanosoma cruzi [1] was found to be 26.6. The selectivity ratio in [2] was determined as 1720; in data set [3], 500; in data set [5] it was 22.7. The IC50 with Leishmania donovani came out at 4.49 µM; in the data set with L6, 102 µM; in data set [4], 0.204 µM; with Trypanosoma cruzi [6], 0.059 µM.
On to `O=[N+]([O-])c1ncn(CCCNc2nc3ccccc3s2)n1`, for which the “Ratio IC50” value in the data set on Trypanosoma cruzi [1] is reported as 3.6. Besides, the selectivity ratio in data set [2] came out at 287; in data set [3] it was 170; in data set [5], 8.1. Also, the IC50 with Leishmania donovani came out at 20 µM; with L6 it was 162 µM; in data set [4], 0.954 µM; in the data set on Trypanosoma cruzi [6], 0.566 µM.
As for `O=[N+]([O-])c1ncn(CCCCNc2nc3ccc(Cl)cc3s2)n1`, the “Ratio IC50” value in the data set on Trypanosoma cruzi [1] came out at 14.4. The selectivity ratio was 314 in data set [2], 126 in [3] and 10.9 in [5]. The IC50 in the data set with Leishmania donovani worked out at 4.1 µM; in the data set with L6, 44.5 µM; in data set [4], 0.355 µM; with Trypanosoma cruzi [6], 0.142 µM.
For the compound `O=[N+]([O-])c1nccn1CCCNc1nc2ccc(Cl)cc2s1`, the “Ratio IC50” value with Trypanosoma cruzi [1] was found to be 0.6. Besides, the values for the selectivity ratio in data set [2], in data set [3] and in data set [5] were 15.3, 6.5 and 11.6, respectively. Also, the IC50 was 4.27 µM with Leishmania donovani, 49.5 µM in the data set with L6, 7.61 µM in data set [4] and 3.23 µM with Trypanosoma cruzi [6].
With `O=[N+]([O-])c1nccn1CCCNc1nc2ccccc2s1`, in the data set with Trypanosoma cruzi [1], the “Ratio IC50” value is 0.4. Also, the selectivity ratio is 36.1 in data set [2], 3.4 in data set [3] and 15.4 in data set [5]. Further, the IC50 amounted to 11.4 µM in the data set with Leishmania donovani, 176 µM in the data set on L6, 52.5 µM in [4] and 4.88 µM with Trypanosoma cruzi [6].
On to `O=[N+]([O-])c1nccn1CCCCNc1nc2ccc(Cl)cc2s1`, for which, in the data set with Trypanosoma cruzi [1], the “Ratio IC50” value was determined as 1.2. Further, the selectivity ratio in data set [2] worked out at 24.6; in data set [3], 11.1; in [5] it was 5.5. Further, the IC50 was 7.3 µM in the data set with Leishmania donovani, 43 µM in the data set on L6, 3.87 µM in [4] and 1.75 µM with Trypanosoma cruzi [6].
As to `Cl.Cl.O=[N+]([O-])c1ncn(CCCN2CCN(Cc3ccc(C(F)(F)F)cc3)CC2)n1`, the “Ratio IC50” value with Trypanosoma cruzi [1] came out at 4.6. Moreover, in data set [7], the Drug metabolism stood at 420 nmol/min/mg.
Turning to `Cl.Cl.O=[N+]([O-])c1ncn(CCCCN2CCN(Cc3ccc(C(F)(F)F)cc3)CC2)n1`, in the data set with Trypanosoma cruzi [1], the “Ratio IC50” value amounted to 3.8. For the same compound, the Drug metabolism in data set [7] was determined as 364 nmol/min/mg.
Regarding `Cl.Cl.O=[N+]([O-])c1ncn(CCCN2CCN(c3ccc(C(F)(F)F)cc3)CC2)n1`, in the data set on Trypanosoma cruzi [1], the “Ratio IC50” value is recorded as 39.2. Besides, the Drug metabolism in data set [7] came to 788 nmol/min/mg.
Consider `Cl.Cl.Cl.Cl.O=[N+]([O-])c1ncn(CCCN2CCN(Cc3ccc(Cl)c(Cl)c3)CC2)n1`, for which the “Ratio IC50” value in the data set on Trypanosoma cruzi [1] is 7.1. In addition, the selectivity ratio in data set [2] is 117; in data set [3] it was 42.9; in data set [5], 1.4. Further, the IC50 in the data set on Leishmania donovani was 23.9 µM; with L6 it was 33.5 µM; in data set [4] it was 0.78 µM; in the data set on Trypanosoma cruzi [6], 0.286 µM.
As for `Cc1ccc(N2CCN(CCCn3cnc([N+](=O)[O-])n3)CC2)cc1.Cl.Cl`, in the data set on Trypanosoma cruzi [1], the “Ratio IC50” value worked out at 3.7. The selectivity ratio is 289 in [2], 5.1 in [3] and less than 1 in data set [5]. The IC50 amounted to 173 µM in the data set with Leishmania donovani, 121 µM in the data set with L6, 23.9 µM in [4] and 0.419 µM in the data set with Trypanosoma cruzi [6].
With `Cl.Cl.N#Cc1ccccc1N1CCN(CCCn2cnc([N+](=O)[O-])n2)CC1`, the “Ratio IC50” value in the data set on Trypanosoma cruzi [1] was 2.5. The selectivity ratio was 137 in data set [2], 10.8 in data set [3] and less than 1 in [5]. For the same compound, the IC50 stood at 180 µM with Leishmania donovani, 113 µM in the data set with L6, 10.5 µM in [4] and 0.828 µM in the data set on Trypanosoma cruzi [6].
With `COc1ccc(N2CCN(CCCn3cnc([N+](=O)[O-])n3)CC2)cc1.Cl.Cl`, in the data set with Trypanosoma cruzi [1], the “Ratio IC50” value is recorded as 2.8. The selectivity ratio is 224 in [2], 3.5 in data set [3] and less than 1 in [5]. The half-maximal inhibitory concentration (IC50) is greater than 239 µM in the data set on Leishmania donovani, 125 µM with L6, 35.6 µM in [4] and 0.556 µM with Trypanosoma cruzi [6].
On to `COc1ccc(N2CCN(CCCn3ccnc3[N+](=O)[O-])CC2)cc1.Cl.Cl`, for which the “Ratio IC50” value in the data set on Trypanosoma cruzi [1] was 0.1. Besides, the figures for the selectivity ratio in data set [2], in data set [3] and in data set [5] were 4, 2.2 and less than 1, respectively. Moreover, the IC50 in the data set with Leishmania donovani stood at 186 µM; with L6, 137 µM; in data set [4], 62.4 µM; in the data set with Trypanosoma cruzi [6] it was 34.4 µM.
As for `Cl.Cl.Cl.Cl.O=[N+]([O-])c1nccn1CCCN1CCN(Cc2ccc(Cl)c(Cl)c2)CC1`, in the data set with Trypanosoma cruzi [1], the “Ratio IC50” value is recorded as 0.2. Moreover, the selectivity ratio is 8.4 in data set [2], 7.4 in [3] and less than 1 in data set [5]. Also, the IC50 in the data set with Leishmania donovani turned out to be 150 µM; in the data set with L6, 79.2 µM; in data set [4] it was 10.7 µM; in the data set with Trypanosoma cruzi [6], 9.4 µM.
With `Cl.Cl.O=[N+]([O-])c1ncn(CCCN2CCN(c3ncccn3)CC2)n1`, the “Ratio IC50” value in the data set with Trypanosoma cruzi [1] worked out at 0.9. In addition, the values for the selectivity ratio in data set [2], in data set [3] and in data set [5] were 152, 5.2 and 1, respectively. For the same compound, the IC50 was greater than 100 µM with Leishmania donovani, greater than 100 µM in the data set with L6, 49.6 µM in data set [4] and 1.68 µM with Trypanosoma cruzi [6].
`Cl.Cl.O=[N+]([O-])c1ncn(CCCN2CCN(c3ccccn3)CC2)n1`: in the data set on Trypanosoma cruzi [1], the “Ratio IC50” value was found to be 1.9. Further, the selectivity ratio was 180 in data set [2], 4.3 in data set [3] and less than 1 in data set [5]. The 50% inhibitory concentration (IC50) in the data set on Leishmania donovani is greater than 315 µM; with L6, 153 µM; in data set [4], 35.6 µM; with Trypanosoma cruzi [6], 0.848 µM.
Regarding `Cl.Cl.Cl.Cl.O=[N+]([O-])c1ncn(CCCN2CCN(c3ccc(Cl)c(Cl)c3)CC2)n1`, the “Ratio IC50” value with Trypanosoma cruzi [1] was 32.7. Further, the figures for the selectivity ratio in data set [2], in data set [3] and in data set [5] were 868, 180 and 3.7, respectively. Further, the concentration for half-maximal inhibition (IC50) was determined as 11.3 µM with Leishmania donovani, 41.7 µM in the data set on L6, 0.231 µM in data set [4] and 0.048 µM in the data set on Trypanosoma cruzi [6].
As to `O=C(Cn1ccnc1[N+](=O)[O-])NCc1ccccc1` [BENZNIDAZOLE], in data set [7], the Drug metabolism worked out at 218 nmol/min/mg.
With `CC1CS(=O)(=O)CCN1/N=C/c1ccc([N+](=O)[O-])o1` (centres undefined) [NIFURTIMOX], the Drug metabolism in [7] is recorded as 74 nmol/min/mg.
